Assay results reported in article PMC3774010 (Cancer research, 2013).

Columns and labels:
H1299 cells [1] = experiment: SRB cell growth assay, H1299; format: cell-based, human
Outline: (§1)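 Cells seeded at 6×10^3–8×10^3 per well, grown overnight, then exposed 72 h to test compound (0, 0.5, 1, 2, 5, 10, 30 µM). Surviving fraction measured by sulforhodamine B protein staining; IC50 calculated from the dose series. Data given as mean ± S.D.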

H157 cells = experiment: SRB cell growth assay, H157; format: cell-based, human
Outline: as §1

A549 cells = experiment: SRB cell growth assay, A549; format: cell-based, human; details: A549, 72 h
Outline: as §1

H1299 cells [2] = experiment: Colony formation assay in Bcl-XL shRNA H1299 cells; format: cell-based, human
Nu/Nu nude mice [3] = experiment: In vivo toxicity: body weight, blood analysis, histopathology; details: for platelet reduction compared with ABT-737: 30mg/kg/d i.p. for 14 days
Outline: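 Nu/Nu mice given test compound i.p. daily at various doses (dose-finding: 10–50 mg/kg/d up to 25 days, 6 mice/dose; xenograft mice: 30 mg/kg/d for 14 days). Body weight recorded every other day. Terminal cardiac-puncture blood (250 µL, EDTA) under anaesthesia analyzed for WBC, RBC, platelets, ALT, AST, BUN. Organs examined by H&E histology.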

[4] = test system: normal human bronchial epithelial cells (BEAS-2B); experiment: Cytotoxicity in lung cancer cells versus normal bronchial epithelial cells; format: cell-based
Outline: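 Cells were seeded at 6×10^3–8×10^3 per well, grown overnight, then treated 72 h. Surviving fraction read by sulforhodamine B protein-stain assay. BEAS-2B and A549 were kept in DMEM/F-12 with 10% FBS, and H1299 in RPMI 1640 with 5% FBS plus 5% bovine serum. Lung cancer lines received 0, 0.5, 1, 2, 5, 10 or 30µM.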

Bcl2 = Bcl2 (Homo sapiens, UniProt P10415); experiment: Competition fluorescence polarization assay with Bak BH3 peptide, Bcl2; format: binding; details: 0.1~500nM
[5] = test system: A549-P and A549-IRR cells; experiment: Cell growth of A549-P and A549-IRR cells; format: cell-based, human; details: colony formation 10 days, SRB 72h
Mcl-1 = Mcl-1 (Homo sapiens, UniProt Q07820); experiment: Competition fluorescence polarization assay with Bak BH3 peptide, Mcl-1; format: binding; details: 0.1~500nM
human Bcl-XL protein = human Bcl-XL protein (Homo sapiens, UniProt Q07817); experiment: Competition fluorescence polarization assay with Bak BH3 peptide, Bcl-XL; format: binding; details: purified Bcl-XL 6nM, Bak BH3 peptide 3nM
[6] = test system: H1299 lung cancer xenografts; experiment: H1299 lung cancer xenografts in nude mice; format: in vivo; details: for anti-tumor efficacy compared with ABT-737: 30mg/kg/d i.p. for 14 days
Bfl-1/A1 = target: T1, Bfl-1/A1 (Homo sapiens, UniProt Q16548); experiment: Competition fluorescence polarization assay with Bak BH3 peptide, Bfl-1/A1; format: binding; details: 0.1~500nM
T1 sequence (Q16548 1-175): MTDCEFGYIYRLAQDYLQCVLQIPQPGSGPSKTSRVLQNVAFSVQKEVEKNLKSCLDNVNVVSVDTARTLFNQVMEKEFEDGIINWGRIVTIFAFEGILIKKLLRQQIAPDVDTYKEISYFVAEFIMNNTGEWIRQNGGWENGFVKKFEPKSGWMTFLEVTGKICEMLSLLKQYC

Bcl-w = target: T2, Bcl-w (Homo sapiens, UniProt Q92843); experiment: Competition fluorescence polarization assay with Bak BH3 peptide, Bcl-w; format: binding; details: 0.1~500nM
T2 sequence (Q92843 1-193): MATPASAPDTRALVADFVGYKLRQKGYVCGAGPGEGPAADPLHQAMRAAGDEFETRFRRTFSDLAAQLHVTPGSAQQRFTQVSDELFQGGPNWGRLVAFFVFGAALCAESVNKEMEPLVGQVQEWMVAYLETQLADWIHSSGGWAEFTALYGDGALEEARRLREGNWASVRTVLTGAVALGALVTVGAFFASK

Bcl-XL/Bak = Bcl-XL/Bak (Homo sapiens, UniProt Q07817); experiment: Co-immunoprecipitation of Bcl-XL/Bak in H1299 cells; format: cell-based; details: 0.1–5µM, 24 h
Outline: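 H1299 cells treated 24 h with test compound at 0.1–5 µM. Lysates were immunoprecipitated with a Bcl-XL antibody (normal IgG as IP control), and co-precipitated Bak and Bcl-XL were detected by Western blot. Total-lysate Bcl-XL and Bak levels were also blotted.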

Nu/Nu nude mice [7] = details: mouse, in vivo, ip
Cyt c release = experiment: Cytochrome c release from mitochondria in H1299 cells; format: cell-based, human
Outline: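 Test compound given to H1299 cells at increasing concentrations (0.1–5µM) for 24 h. Subcellular fractionation separated mitochondrial and cytosolic fractions. Cytochrome c detected in the fractions by Western blot, with prohibitin as the mitochondrial marker.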

Bak = Bak oligomerization; format: cell-based, human; details: H1299 cells, BMH cross-linking
Outline: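 H1299 cells exposed to increasing test compound concentrations (0.1–5µM) for 24 h. Mitochondria isolated by subcellular fractionation and taken up in PBS (pH7.2) conjugation buffer. BMH and EDTA added to cross-link Bak sulfhydryls, 1 h at room temperature, then DTT quench for 15 min at room temperature. Products resolved by SDS-PAGE and Western blotted with anti-Bak.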

Bcl-XL/Bax = Bcl-XL/Bax (Homo sapiens, UniProt Q07817); experiment: Bcl-XL/Bax complex disruption in cells; format: cell-based
Nu/Nu nude mice [8] = experiment: Maximum tolerated dose
[9] = test system: A549-P and A549-IRR xenografts; experiment: A549-P and A549-IRR lung cancer xenografts in mice; format: in vivo

Chain of Bcl2 (P10415 whole entry): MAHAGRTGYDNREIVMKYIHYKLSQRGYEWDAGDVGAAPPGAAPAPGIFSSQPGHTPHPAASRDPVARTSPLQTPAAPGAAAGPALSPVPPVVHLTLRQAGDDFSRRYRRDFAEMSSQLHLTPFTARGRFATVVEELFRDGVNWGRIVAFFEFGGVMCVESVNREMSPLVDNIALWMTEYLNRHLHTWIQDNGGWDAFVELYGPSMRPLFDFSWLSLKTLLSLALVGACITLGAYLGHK
Chain of Mcl-1 (Q07820 whole entry): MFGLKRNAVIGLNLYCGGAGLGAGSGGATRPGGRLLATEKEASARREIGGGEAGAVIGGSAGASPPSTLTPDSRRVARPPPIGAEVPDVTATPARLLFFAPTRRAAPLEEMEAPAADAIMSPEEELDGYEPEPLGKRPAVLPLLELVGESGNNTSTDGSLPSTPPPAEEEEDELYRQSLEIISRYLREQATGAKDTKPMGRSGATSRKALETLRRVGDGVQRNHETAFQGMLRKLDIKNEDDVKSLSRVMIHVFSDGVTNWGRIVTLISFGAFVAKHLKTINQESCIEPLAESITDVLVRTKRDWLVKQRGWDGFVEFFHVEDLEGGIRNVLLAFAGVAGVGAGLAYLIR
Chain of human Bcl-XL protein (Q07817 whole entry): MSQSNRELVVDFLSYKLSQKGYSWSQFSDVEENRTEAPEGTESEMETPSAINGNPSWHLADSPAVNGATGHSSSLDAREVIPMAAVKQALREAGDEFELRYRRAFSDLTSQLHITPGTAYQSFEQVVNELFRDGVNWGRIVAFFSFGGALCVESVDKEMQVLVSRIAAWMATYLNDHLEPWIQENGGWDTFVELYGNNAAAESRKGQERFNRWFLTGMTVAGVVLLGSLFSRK
Chain of Bcl-XL/Bax (Q07817 whole entry): as above
Chain of Bcl-XL/Bak (Q07817 whole entry): as above

| Structure (SMILES) | IC50 (H1299 cells [1]; H1299, 72 h, SRB assay) [nM] | sensitivity of H1299 cells after depletion of endogenous Bcl-XL (H1299 cells [2]) | platelet reduction compared with ABT-737 (Nu/Nu nude mice [3]) | cytotoxicity against lung cancer cells compared to normal human bronchial epithelial cells [4] | binding affinity with Bcl2 (Bcl2) | sensitivity of A549-P and A549-IRR cells [5] | binding affinity with Mcl-1 (Mcl-1) | Ki (human Bcl-XL protein) [nM] | IC50 (H157 cells; H157, 72 h, SRB assay) [nM] | anti-tumor efficacy compared with ABT-737 ([6]; H1299 xenografts) | IC50 (A549 cells; SRB assay) [nM] | binding affinity with Bfl-1/A1 (Bfl-1/A1) | binding affinity with Bcl-w (Bcl-w) | also measured |
| --- | --- | --- | --- | --- | --- | --- | --- | --- | --- | --- | --- | --- | --- | --- |
| CN(C)CC[C@H](CSc1ccccc1)Nc1ccc(S(=O)(=O)NC(=O)c2ccc(N3CCN(Cc4ccccc4-c4ccc(Cl)cc4)CC3)cc2)cc1[N+](=O)[O-] [ABT-737, reference compound] | – | – | – | – | – | – | – | – | – | – | – | – | – | IC50 (H1299 cells [1]; Homo sapiens, NCI-H1299, 72 h): 40500 ± 3560 nM; IC50 (H157 cells; Homo sapiens, NCI-H157, 72 h): 27600 ± 1490 nM; IC50 (A549 cells; Homo sapiens): 19400 ± 1230 nM |
| CCOc1ccc2nc3cc(N=Nc4ccc(N)nc4N)ccc3c(N)c2c1 [BXI-61] | 1790 ± 120 | significantly reduced the sensitivity | less effect on platelet than ABT-737 | relatively selective cytotoxicity | very low binding affinities | remained sensitive | very low binding affinities | 14.8 ± 1.54 | 5710 ± 490 | more potent efficacy against human lung cancer than ABT-737 | 3170 ± 280 | very low binding affinities | very low binding affinities | normal tissue toxicities (Nu/Nu nude mice [3]; 40mg/kg/d): without significant normal tissue toxicities except for a slight decrease in platelets; potency against lung cancer in vivo ([6]; 40mg/kg/d): high potency against lung cancer |
| CCOc1ccc(-c2nc3ccc(-c4nc5ccc(N6CCN(C)CC6)cc5[nH]4)cc3[nH]2)cc1 [BXI-72] | 490 ± 120 | significantly reduced the sensitivity | less effect on platelet than ABT-737 | relatively selective cytotoxicity | very low binding affinities | remained sensitive | very low binding affinities | 0.9 ± 0.15 | 1870 ± 160 | more potent efficacy against human lung cancer than ABT-737 | 680 ± 80 | very low binding affinities | very low binding affinities | Bcl-XL/Bak dissociation (Bcl-XL/Bak): dose-dependent Bcl-XL/Bak dissociation; maximum tolerated dose (MTD) (Nu/Nu nude mice [7]): 30~40 mg/kg/d; Cyt c release from mitochondria (Cyt c release): facilitate Cyt c release from mitochondria; liver histology (Nu/Nu nude mice [3]; 50mg): hepatocellular necrosis; ALT, AST, BUN, WBC and RBC (Nu/Nu nude mice [3]; 10–30mg/kg/d): no significant increases in ALT, AST and BUN or decreases in WBC and RBC; histopathology of normal tissues (Nu/Nu nude mice [3]; 10–30mg/kg/d): no evidence of normal tissue toxicities; body weight (Nu/Nu nude mice [3]; 20–30mg/kg): well tolerated without weight loss; ALT, AST and BUN (Nu/Nu nude mice [3]; 40–50mg/kg/d for two weeks): increases in ALT, AST and BUN; platelets (Nu/Nu nude mice [3]; increased doses of BXI-72, mice): dose-dependent reduction of platelets; Bak oligomerization (Bak): facilitated the formation of Bak dimers, trimers and multimers; effect on established lung cancer xenografts ([6]; H1299 xenografts, 10, 20 and 30mg/kg/d i.p. for 14 days): dose-dependent regression; apoptosis in tumor tissues (active caspase 3 IHC) ([6]; H1299 xenografts, 10-30mg/kg/d i.p. 14 days): dose-dependent apoptosis; Bcl-XL/Bax complexes (Bcl-XL/Bax): disrupts Bcl-XL/Bax complexes; lethality (Nu/Nu nude mice [8]; 50mg/kg/d i.p., six mice, within 10 days): uniformly lethal; death (Nu/Nu nude mice [8]; 10 to 30mg/kg/d i.p., after 25 days of daily administration): no death recorded; effect on tumors derived from A549-P and A549-IRR cells ([9]; 20mg/kg/d ×18): repressed tumors derived from both A549-P and A549-IRR cells; normal tissue toxicities ([9]; A549 xenograft mice, 20mg/kg/d): no significant normal tissue toxicities |
